Where “and” joins values, the source holds several entries; their conditions need not be identical. Equal values may be shown once.
Assays:
Rattus norvegicus [1] = species on record: Rattus norvegicus; test: In vitro inhibition of ADP-induced blood platelet aggregation; type: functional
Summary of the method: (§1)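 Rat carotid citrated blood was spun at 230g for 7 min to give PRP, adjusted with PPP to about 5 × 10⁵ platelets/μL. Compound in saline or MeOH was added before 10 μM ADP in Tris-HCl/NaCl pH 7.4 with CaCl₂. Aggregation was read at 30 °C, 1100 rpm, as maximal ΔA. EC50 is the concentration giving 50% inhibition.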

Rattus norvegicus [2] = species on record: Rattus norvegicus; test: In vitro inhibition of collagen-induced blood platelet aggregation; type: functional
Summary of the method: (§2)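 Rat PRP (about 5 × 10⁵ platelets/μL) was preincubated with compound added in saline or MeOH. Aggregation was started with bovine tendon collagen suspension in Tris buffer (absorbance 0.270 at 420 nm; lag 2–3 min). Read at 30 °C, 1100 rpm, as initial maximal rate ΔA/min. EC50 is the concentration giving 50% inhibition.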

Rattus norvegicus [3] = test: Effect on systolic blood pressure in rat after an oral dose at 50 mg/kg (1h after dose); type: functional, Artery
Summary of the method: (§3)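 Male Wistar-Imamichi rats, 250 g, were given the compound orally at (50 mg/7.5 mL)/kg as a suspension in 0.5% CMC or 0.5% Tween 80. Systolic pressure and heart rate were taken by tail-cuff after prewarming at 55–60 °C for 3 min, before dosing and at set times after. Five rats per group, mean ± SD. Pressure is reported as decrease and heart rate as percent change.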

Rattus norvegicus [4] = test: Effect on systolic blood pressure in rat after an oral dose at 50 mg/kg (3h after dose); type: functional, Artery; summary of the method: as §3
Rattus norvegicus [5] = test: Effect on systolic blood pressure in rat after an oral dose at 50 mg/kg (4h after dose); type: functional, Artery; summary of the method: as §3
Rattus norvegicus [6] = test: Effect on systolic blood pressure in rat after an oral dose at 50 mg/kg (5h after dose); type: functional, Artery; summary of the method: as §3
Rattus norvegicus [7] = species on record: Rattus norvegicus; test: Inhibition of thrombin-induced blood platelet aggregation in rat; Not mention; type: functional
Summary of the method: (§4)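 Rat PRP was prepared from citrated carotid blood of male Wistar-Imamichi rats (250 g) under pentobarbital anesthesia, spun at 230g for 7 min, and adjusted with PPP to about 5 × 10⁵ platelets/μL. Aggregation was read turbidimetrically at 30 °C with 1100 rpm stirring. Compound in saline or MeOH was added before the agonist. EC50 was estimated from inhibition at three to six concentrations, as the mean of two to three experiments.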

Rattus norvegicus [8] = test: Effect on heart rate in rat after an oral dose at 50 mg/kg; type: functional; summary of the method: as §3
Rattus norvegicus [9] = test: Ex vivo inhibition of collagen-induced blood platelet aggregation in rat was measured 2 hr after administration of vehical alone; type: functional
Summary of the method: (§5)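 Overnight-fasted rats were dosed orally at (50 mg/10 mL)/kg in 0.5% Tween 80; controls got vehicle at 10 mL/kg. PRP was made from carotid citrated blood 2 h later under pentobarbital. Collagen suspension (absorbance 0.270 at 420 nm) drove aggregation at 30 °C, 1100 rpm. Read-out was the initial maximal rate of absorbance fall (ΔA/min). Inhibition percent is versus controls; 5–7 rats, mean ± SD.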

Rattus norvegicus [10] = test: (§6) Ex vivo inhibition of collagen-induced blood platelet aggregation in rat was measured 2 hr after oral administration of 50 mg/kg; type: functional; summary of the method: as §5
Rattus norvegicus [11] = test: Effect on systolic blood pressure in rat after an oral dose at 50 mg/kg; type: functional, Artery; summary of the method: as §3
Rattus norvegicus [12] = test: Effect of compound on heart rate in rat after an oral dose at 50 mg/kg (24h after dose); Not mention; type: functional, organism-based; parameters: dose 50 mg/kg; summary of the method: as §3
Rattus norvegicus [13] = test: Effect on heart rate in rat after an oral dose at 50 mg/kg (3h after dose); type: functional; summary of the method: as §3
Rattus norvegicus [14] = test: Effect on heart rate in rat after an oral dose at 50 mg/kg (4h after dose); type: functional; summary of the method: as §3
Rattus norvegicus [15] = test: Effect of compound on heart rate in rat after an oral dose at 50 mg/kg (5h after dose); type: functional; summary of the method: as §3
Rattus norvegicus [16] = test: Effect on heart rate in rat after an oral dose at 50 mg/kg (1h after dose); type: functional; summary of the method: as §3
Rattus norvegicus [17] = species on record: Rattus norvegicus; test: Inhibition of ADP-induced blood platelet aggregation in rat; type: functional; summary of the method: as §1
[18] = Inhibition of collagen-induced blood platelet aggregation in human; type: functional
Summary of the method: (§7)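 In vitro aggregation used human platelets. EC50 was estimated from inhibition at three to six compound concentrations and is the mean of two to three experiments.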

[19] = Inhibition ofADP-induced blood platelet aggregation in human; type: functional
Summary of the method: (§8)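 In vitro platelet aggregation test. EC50 was estimated from the inhibition rate at three to six compound concentrations and given as the mean of two to three experiments.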

[20] = Inhibition of ADP-induced blood platelet aggregation in human; type: functional; summary of the method: as §7
Oryctolagus cuniculus = species on record: Oryctolagus cuniculus; test: Inhibition of serotonin/epinephrine-induced blood platelet aggregation in rabbit; type: functional; summary of the method: as §8
Rattus norvegicus [21] = test: Effect on systolic blood pressure in rat after an oral dose at 50 mg/kg (6h after dose); type: functional, Artery; summary of the method: as §3
Rattus norvegicus [22] = test: Effect of compound on systolic blood pressure in rat after an oral dose at 50 mg/kg (1h after dose); type: functional, Artery; summary of the method: as §3
Rattus norvegicus [23] = test: Effect of compound on systolic blood pressure in rat after an oral dose at 50 mg/kg (24h after dose); type: functional, Artery; summary of the method: as §3
Rattus norvegicus [24] = species on record: Rattus norvegicus; test: Inhibition of arachidonic acid-induced blood platelet aggregation in rat; type: functional
Summary of the method: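 Rat PRP was stimulated with arachidonic acid at 30 °C under stirring, with compound added before the agonist. EC50 was estimated from inhibition at three to six concentrations and is the mean of two to three experiments.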

Rattus norvegicus [25] = species on record: Rattus norvegicus; test: Inhibition of thrombin-induced blood platelet aggregation in rat; type: functional; summary of the method: as §4
Rattus norvegicus [26] = species on record: Rattus norvegicus; test: Inhibition of collagen-induced blood platelet aggregation in rat; type: functional; summary of the method: as §2
Rattus norvegicus [27] = test: Inhibition of ADP-induced blood platelet aggregation in rat given compound at an oral dose of 50 mg/kg (delta A/min *10e 3); type: functional
Rattus norvegicus [28] = test: Inhibition of collagen-induced blood platelet aggregation in rat was measured given compound at an oral dose of 50 mg/kg (delta A/min *10e 3); type: functional; summary of the method: as §5
Rattus norvegicus [29] = test: Inhibition of collagen-induced blood platelet aggregation in rat was measured given vehicle at an oral dose of 50 mg/kg (delta A/min *10e 3); type: functional; summary of the method: as §5
Rattus norvegicus [30] = test: as §6; type: functional; summary of the method: as §5
Rattus norvegicus [31] = test: Effect of compound on heart rate in rat after an oral dose at 50 mg/kg (24h after dose); type: functional; summary of the method: as §3
Rattus norvegicus [32] = test: Effect of compound on heart rate in rat after an oral dose at 50 mg/kg; type: functional; summary of the method: as §3
Rattus norvegicus [33] = test: Inhibition of ADP-induced blood platelet aggregation in rat given vehicle at an oral dose of 50 mg/kg (delta A/min *10e 3); type: functional
Rattus norvegicus [34] = test: Ex vivo inhibition of ADP-induced blood platelet aggregation in rat was measured 2 hr after administration of vehical alone (delta A/min *10e 3); type: functional
Rattus norvegicus [35] = test: Effect of compound on heart rate in rat after an oral dose at 50 mg/kg (6h after dose); type: functional; summary of the method: as §3
Rattus norvegicus [36] = test: Effect of compound on heart rate in rat after an oral dose at 50 mg/kg (2h after dose); type: functional; summary of the method: as §3
Rattus norvegicus [37] = test: Effect of compound on heart rate in rat after an oral dose at 50 mg/kg/5h after dose); type: functional; summary of the method: as §3

EC50 (Rattus norvegicus [1]) | EC50 (Rattus norvegicus [2]) | EC50 (Rattus norvegicus [17]) | EC50 [18] | EC50 [19] | EC50 (Oryctolagus cuniculus) | SMILES | Decrease in blood pressure (Rattus norvegicus [3]) | Decrease in blood pressure (Rattus norvegicus [4]) | Decrease in blood pressure (Rattus norvegicus [5]) | Decrease in blood pressure (Rattus norvegicus [6]) | Initial heart rate (Rattus norvegicus [8]) | Delta A/min (Rattus norvegicus [9]) | Delta A/min (Rattus norvegicus [10]) | Initial blood pressure (Rattus norvegicus [11]) | Change in heart rate (Rattus norvegicus [13]) | Change in heart rate (Rattus norvegicus [14]) | Change in heart rate (Rattus norvegicus [15]) | Change in heart rate (Rattus norvegicus [16]) | Decrease in blood pressure (Rattus norvegicus [21]) | Decrease in blood pressure (Rattus norvegicus [23]) | also measured
48000 nM | 600 nM | 48000 nM |  |  |  | CC1C(=O)NC2=Nc3sc4c(c3CN21)CCCC4.Cl (stereo not given) | 24 | 14 | 11 | 4 | 440 bts min-1 | 0.18 | 0.002 ΔA/min | 128 mmHg | 2% | 4% | 4% | 5% |  |  | EC50 (Rattus norvegicus [7]): Not mention; Change in heart rate (Rattus norvegicus [12]): Not mention
2000 nM | 70 nM | 2000 nM | 1200 nM and 400 nM | 2200 nM | 3000 nM | Cl.O=C1CN2Cc3c(sc4c3CCCC4)N=C2N1 |  | 8 | 8 | 9 | 467 bts min-1 |  |  | 122 mmHg | 8% | 12% | 9% | 4% | 6 | 4 | EC50 [20]: 2200 nM; Decrease in blood pressure (Rattus norvegicus [22]): 4; EC50 (Rattus norvegicus [24]): 500 nM; EC50 (Rattus norvegicus [25]): 3000 nM; EC50 (Rattus norvegicus [26]): 70 nM; Delta A/min (Rattus norvegicus [27]): 141; Delta A/min (Rattus norvegicus [28]): 0; Delta A/min (Rattus norvegicus [29]): 156; Delta A/min (Rattus norvegicus [30]): 0; Change in heart rate (Rattus norvegicus [31]): -1%; Change in heart rate (Rattus norvegicus [32]): 9%; Delta A/min (Rattus norvegicus [33]): 115
800 nM | 20 nM |  |  |  |  | O=C1CN2Cc3c(ccc(Cl)c3Cl)N=C2N1 [ANAGRELIDE] | 11 | 16 | 14 | 14 | 377 bts min-1 | 0.188 | 0.126 ΔA/min | 130 mmHg | 31% | 37% | 31% | 28% | 14 | 13 | Delta A/min (Rattus norvegicus [34]): 150; Change in heart rate (Rattus norvegicus [35]): 33%
5000 nM | 800 nM |  | 700 nM | 1700 nM and 10000 nM | 3000 nM | Cc1cccc2c1CN1CC(=O)NC1=N2 | 23 | 26 |  | 34 | 464 bts min-1 | 0.244 |  |  | 17% |  |  | 18% | 35 | 12 | EC50 (Rattus norvegicus [24]): 500 nM; EC50 (Rattus norvegicus [25]): 3000 nM; Delta A/min (Rattus norvegicus [30]): 0.11 ΔA/min; Change in heart rate (Rattus norvegicus [35]): 19%; Change in heart rate (Rattus norvegicus [31]; 50 mg/kg): 19% and -1%; Change in heart rate (Rattus norvegicus [36]): 20%; Change in heart rate (Rattus norvegicus [37]): 18%
